Published values from different studies.
PIP4K2C: Phosphatidylinositol 5-phosphate 4-kinase type-2 gamma (PIP4K2C, Homo sapiens, UniProt Q8TBX8)
NMUR1: Neuromedin-U receptor 1 (NMUR1, Homo sapiens, UniProt Q9HB89)

With `COc1ccc(-c2nsc(NC(=O)[C@@H]3C[C@H]3C)c2C)cc1` the EC50 was greater than 25000 nM (Metabotropic glutamate receptor 2 (GRM2, Homo sapiens, UniProt Q14416); calcium signal, agonist).
The IC50 of `COc1ccc2c(Oc3ccc4c(C(=O)Nc5ccccc5N)cccc4c3)ccnc2c1` is reported as greater than 500 nM (Mitogen-activated protein kinase 9 (MAPK9, Homo sapiens, UniProt P45984); enzyme activity, inhibitor).
The DC50 of `Cc1ncsc1-c1ccc([C@H](C)NC(=O)[C@@H]2C[C@@H](O)CN2C(=O)[C@@H](NC(=O)CCCCCC(=O)N2CCC3(CC2)CCN(c2cncc(Nc4ncc(Cl)c(-c5cccc(-c6ccccc6)c5)n4)c2)C3=O)C(C)(C)C)cc1` is reported as 24 nM (PIP4K2C; protein level, degrader, western blot).
`CN1CC(Oc2cnc(C#N)cc2-c2ccn3nc(NC(=O)C4CC4)cc3c2)C1` has a Ki of 220 nM (Tyrosine-protein kinase Lck (LCK, Homo sapiens, UniProt P06239); enzyme activity, inhibitor).
`O=C(/C=C/c1ccc(O)c2c1[C@H](C(=O)O[C@H](Cc1ccc(O)c(O)c1)C(=O)O)[C@@H](c1ccc(O)c(O)c1)O2)O[C@H](Cc1ccc(O)c(O)c1)C(=O)O` has a Kd of 3740 nM (Platelet glycoprotein 4 (CD36, Homo sapiens, UniProt P16671); binding, SPR).
For `CC(C)C[C@H](NC(=O)[C@H](Cc1ccccc1)NC(=O)[C@@H](N)Cc1ccc(O)cc1)C(=O)N[C@@H](Cc1ccccc1)C(=O)N[C@@H](CCCNC(=N)N)C(=O)N1CCC[C@H]1C(=O)N[C@@H](CCCNC(=N)N)C(=O)N[C@@H](CC(N)=O)C(N)=O`, the EC50 was 1.7 nM (NMUR1; β-arrestin recruitment, agonist).
`CC(C)(C)CC(C)(C)c1ccc(O)cc1` gave an EC50 of 197 nM (Estrogen receptor beta (ESR2, Homo sapiens, UniProt Q92731); reporter gene, agonist, luciferase).
`Cc1cnc(-c2ccc(-c3ccc(NC(=O)Nc4c(F)cc(F)cc4F)cc3F)c3c2C(=O)NC3)[nH]1` gave a Kd of 9.4 nM (Proto-oncogene tyrosine-protein kinase receptor Ret (RET, Homo sapiens, UniProt P07949); binding, competition with immobilised ligand).
With `CC(C)C[C@H](NC(=O)[C@H](Cc1ccccc1)NC(=O)[C@H](Cc1ccc(O)cc1)NC(=O)CNC(=O)[C@H](CCCNC(=N)N)NC(=O)[C@H](CO)NC(=O)[C@H](CCC(N)=O)NC(=O)[C@H](CO)NC(=O)[C@H](C)NC(=O)[C@H](Cc1ccccc1)NC(=O)[C@@H]1CCCN1C(=O)[C@H](CO)NC(=O)[C@H](CCC(N)=O)NC(=O)[C@H](Cc1ccccc1)NC(=O)[C@H](CCC(=O)O)NC(=O)[C@H](CCC(=O)O)NC(=O)[C@H](CC(=O)O)NC(=O)[C@@H](NC(=O)[C@H](CCCNC(=N)N)NC(=O)[C@@H](N)Cc1ccccc1)C(C)C)C(=O)N[C@@H](Cc1ccccc1)C(=O)N[C@@H](CCCNC(=N)N)C(=O)N1CCC[C@H]1C(=O)N[C@@H](CCCNC(=N)N)C(=O)N[C@@H](CC(N)=O)C(N)=O` the EC50 was 0.12 nM (NMUR1; inositol phosphate, agonist, TR-FRET).
`CC(=O)Nc1cc(Oc2ccc3c(c2)CCN3C(=O)Nc2ccc(CN3CCN(C)CC3)c(C(F)(F)F)c2)ncn1` gave a Ki of 22000 nM (Tyrosine-protein kinase JAK2 (JAK2, Homo sapiens, UniProt O60674); enzyme activity, inhibitor, ELISA).
With `Nc1ncc2c(n1)-c1c([nH]c3ccc(C#CC4CC4)cc13)CCCC2` the Kd was 6400 nM (PIP4K2C; binding, competition with immobilised ligand).
`Cc1cc2nc3c(=O)[nH]c(=O)nc-3n(C[C@H](O)[C@H](O)[C@H](O)COP(=O)(O)OP(=O)(O)OC[C@H]3O[C@@H](n4cnc5c(N)ncnc54)[C@H](O)[C@@H]3O)c2cc1C` has a Kd of 152 nM (Alpha-crystallin B chain (CRYAB, Homo sapiens, UniProt P02511); binding; lysate).
